Sampled rows, rich in hits. Any-hit rate of the full collection: about 5.9%.
GASC1 inh = inhibitors of GASC-1 (KDM4C) histone demethylase, primary screen, biochemical, single concentration HTS; Lysine-specific demethylase 4C (Homo sapiens), Q9H3R0; GST-KDM4C 2-372, H3K9me3 peptide, LANCE TR-FRET; inhibition, % at 12.5 µM; actives 0.15% (n = 96,000); AID 720574, 2013;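 active = mean replicate inhibition above about 25%, with at least 55% of replicates also reaching it, limit read from the data, passing the limit was not always enough; inconclusive = only one of those two conditions met; inactive = neither condition met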
Target sequence (Q9H3R0 2-372 limits assumed): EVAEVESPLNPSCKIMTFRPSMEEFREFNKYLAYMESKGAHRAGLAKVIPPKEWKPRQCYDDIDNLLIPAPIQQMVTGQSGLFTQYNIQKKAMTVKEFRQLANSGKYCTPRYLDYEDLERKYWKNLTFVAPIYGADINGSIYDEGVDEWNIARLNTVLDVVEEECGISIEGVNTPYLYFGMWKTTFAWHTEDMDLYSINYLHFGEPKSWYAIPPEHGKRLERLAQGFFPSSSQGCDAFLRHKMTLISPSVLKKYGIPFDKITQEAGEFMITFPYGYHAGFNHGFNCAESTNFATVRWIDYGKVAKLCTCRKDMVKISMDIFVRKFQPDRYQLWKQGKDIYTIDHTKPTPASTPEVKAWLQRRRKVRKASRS
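System: N-terminal GST-fused human GASC-1 (KDM4C) fragment, residues 2-372; amount: enzyme final amount 10 nM; incubation: reaction 30 min RT, detection step 1 h RT; medium: HEPES buffer, pH 7.5, plus ascorbate; technique: LANCE TR-FRET, Eu antibody, ULight-streptavidin, EDTA, ex 340 nm, em 618/671 nm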
IDH1 R132H inh = inhibitors of IDH1 R132H reductase, primary screen, biochemical, plate reader, single point; inhibition, % at 10 µM; Isocitrate dehydrogenase [NADP] cytoplasmic (Homo sapiens), O75874; actives 0.18% (n = 70,000); diaphorase/resazurin fluorescence, 60 min; in the data active = inhibition above about 34%; inconclusive = no clear call, values can overlap the other calls; inactive = below about 11%;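 also: 0% = DMSO and 100% = no enzyme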
Pf Dd2 inh = P. falciparum Dd2 growth inhibitors, primary screen, SYBR Green fluorescence, single dose replicates; 72 h; hits give low values; activity change, % at 10 µM; actives 2.3% (n = 94,000); in the data active = activity change below about -80%; inconclusive = no clear call, values can overlap the other calls
T cruzi growth-1 = T. cruzi intracellular proliferation inhibitors, primary screen, cell-based, beta-gal Tulahuen parasites, NIH3T3 host, luminescence; T. cruzi beta-gal in NIH3T3, GalScreen luminescence, 90 h; inhibition, % at 8.34 µM; actives 5.9% (n = 77,000); AID 624255, 2012;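 active = mean inhibition above about 93%, with at least 55% of replicates each passing it, limit read from the data, passing the limit was not always enough; inconclusive = only one of those two conditions holds; inactive = neither condition holds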
T cruzi growth-2 = T. cruzi intracellular proliferation inhibitors, confirmation, cell-based, NIH3T3 host, beta-gal parasite, luminescence, cherry-pick; shares compounds with T cruzi growth-1; T. cruzi beta-gal in NIH3T3, GalScreen luminescence, 90 h; inhibition, % at 8.35 µM; actives 72% (n = 5,600);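 active = mean replicate inhibition above about 95% and at least 55% of replicates individually reaching it, limit read from the data; inconclusive = only one of the two criteria is met; inactive = neither criterion is met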
T cruzi growth-3 = inhibitors of intracellular T. cruzi replication, confirmation, NIH3T3 host cells, beta-gal parasites, cherry-pick, set 2; T. cruzi beta-gal in NIH3T3, GalScreen luminescence, 90 h; actives 21% (n = 5,600); inhibition, % at 2.09 µM; shares compounds with T cruzi growth-1; AID 651740, 2012;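 active = mean inhibition above about 95%, with at least 55% of replicates also reaching it, limit read from the data; inconclusive = meets just one of the two conditions; inactive = meets neither condition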;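 also: plate controls were neutral control median for no effect and positive control median for full effect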
3T3 cytotox = cytotoxicity in mouse NIH/3T3 fibroblasts, confirmation, cytotoxicity control for T. cruzi proliferation inhibitor project, cell-based, cherry-pick, single point; shares compounds with T cruzi growth-1; NIH/3T3 viability, CellTiter-Glo ATP luminescence, 90 h; cytotoxicity (signal decrease), % at 8.35 µM; actives 14% (n = 5,600);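 active = mean signal decrease across replicates above about 35% based on untreated-well scatter, with enough replicates individually passing, limit read from the data; inconclusive = no rule stated though some were filed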;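 also: 0% = median of neutral control wells and 100% = median of positive control wells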
NIH3T3 tox 2 = NIH/3T3 fibroblast cytotoxicity, confirmation, cytotoxicity control, cell-based, cherry-pick, single point, set 2; AID 651744, 2012; NIH/3T3 viability, CellTiter-Glo ATP luminescence, 90 h; inhibition, % at 24.9 µM; shares compounds with T cruzi growth-1; actives 56% (n = 5,600);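 active = mean loss of cell viability signal at or above a set limit, and enough replicates individually reaching it; inconclusive = meets only the mean limit or only the replicate share; inactive = meets neither condition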;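 also: 0% = median of neutral control wells and 100% = median of positive control wells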
* hit, by the source's call; ? = inconclusive; nt = not tested or not shown; ! = not confirmed by another sample.

SMILES	GASC1 inh	IDH1 R132H inh	Pf Dd2 inh	T cruzi growth-1	T cruzi growth-2	T cruzi growth-3	3T3 cytotox	NIH3T3 tox 2
O=C(Nc1ccc(F)cc1)N1CCCCN2[C@@H](CO)[C@H](c3ccc(C#Cc4ccccc4)cc3)[C@@H]2C1	-1.2	nt	?	123.0*	98.8*	110.7*	117.4*	104.8*
COc1ccc(CN(C)C[C@H]2OCCCC[C@@H](C)Oc3ccc(NC(=O)Nc4ccc(OC)cc4)cc3C(=O)N([C@H](C)CO)C[C@H]2C)cc1	0.2	nt	-64.9	109.4*	105.1*	104.6*	1.5	103.6*
CCOc1ccc(NC(=O)Cn2nc([N+](=O)[O-])cc2C)cc1	nt	0.1	nt	nt	nt	nt	nt	nt
C[C@@H]1CN([C@@H](C)CO)C(=O)CCCn2cc(nn2)CO[C@@H]1CN(C)C(=O)Nc1ccccc1	0.1	-0.1	1.8	?	38.2	-0.3	-13.9	-1.4
Cc1ccc(S(=O)(=O)N(C)C[C@@H]2OCCCC[C@@H](C)Oc3ccc(NS(=O)(=O)c4ccc(F)cc4)cc3C(=O)N([C@@H](C)CO)C[C@@H]2C)cc1	0.5	0.4	-76.0	101.6*	105.1*	89.7	-27.2	11.9
COc1ccc(S(=O)(=O)Nc2ccc3c(c2)C(=O)N([C@@H](C)CO)C[C@@H](C)[C@H](CN(C)S(=O)(=O)c2ccc(OC)cc2)OCCCC[C@H](C)O3)cc1	0.0	nt	-42.7	78.2	nt	nt	nt	nt
CCC(=O)N1C[C@H]2[C@@H](c3ccccc31)[C@H](CO)N2C(=O)CC	-1.8	nt	-6.8	104.4*	61.5	-15.0	-10.8	-17.0
C[C@H](CO)N1C[C@H](C)[C@H](CN(C)C(=O)Nc2cc(F)ccc2F)Oc2cc(-c3cccc(F)c3)ccc2S1(=O)=O	0.0	-0.1	-65.5	82.7	nt	nt	nt	nt
Cc1ccc(S(=O)(=O)N(C)C[C@@H]2OCCCC[C@H](C)Oc3ccc(NC(=O)Nc4ccc(F)cc4)cc3C(=O)N([C@@H](C)CO)C[C@H]2C)cc1	0.2	2.2	?	106.4*	102.0*	52.8	-0.5	7.6
CCc1c(C)sc(NC(=O)c2ccc(Cn3nc(C)c(Cl)c3C)o2)c1C(N)=O	nt	0.0	nt	nt	nt	nt	nt	nt
N#C[C@H]1[C@@H](c2ccccc2-c2ccc(F)cc2)[C@@H](CO)N1C(=O)NC1CCCCC1	-2.2	nt	61.2	nt	nt	nt	nt	nt
C[C@H]1CN([C@@H](C)CO)S(=O)(=O)c2ccc(/C=C/c3ccccc3)cc2O[C@H]1CN(C)C(=O)Nc1cc(F)ccc1F	-0.7	-0.9	-60.5	nt	nt	nt	nt	nt
CCc1ccc(CCC(=O)Nc2ccc(Cl)cc2Cl)o1	nt	0.4	nt	nt	nt	nt	nt	nt
COc1ccc(-c2cnc3c(c2)C(=O)N([C@@H](C)CO)C[C@H](C)[C@@H](CN(C)S(=O)(=O)c2ccc(OC)cc2)O3)cc1	-0.6	-7.6	-36.5	105.5*	104.4*	57.6	8.9	?
C[C@H](CO)N1C[C@H](C)[C@H](CN(C)Cc2ccccc2)Oc2ccc(NC(=O)Nc3cccc4ccccc34)cc2CC1=O	0.3	nt	-46.0	72.8	nt	nt	nt	nt
Cc1ccc(-c2cnc3c(c2)C(=O)N([C@H](C)CO)C[C@H](C)[C@@H](CN(C)Cc2ccccc2F)O3)cc1	-2.2	-1.2	-22.2	108.9*!	107.7*	60.3	5.4	69.0*

Screens from PubChem BioAssay.
